Data set [1] has as its target Cruzipain (Trypanosoma cruzi) (UniProt P25779). In words: Inhibition of Trypanosoma cruzi cruzaine expressed in Escherichia coli SG13009 using Z-FR-AMC as substrate at 100 uM after 5 mins.
Data set [2] deals with Trypanosoma cruzi. Nature of the data set: Antitrypanosomal activity against amastigote stage of lacZ expressing Trypanosoma cruzi Tulahuen after 72 hrs. The format is functional, organism-based. Summed up:
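Human fibroblasts seeded 2×10^3/well in RPMI 1640 without phenol red, overnight; β-galactosidase-expressing trypomastigotes added 1.0×10^4/well. After 24 h, compounds (DMSO stocks diluted in medium) added in serial dilutions 300 to 0.4 μM, triplicate; 72 h incubation. CPRG with Nonidet P-40 (0.1% final) added, absorbance 570 nm; IC50 from curve fitting; benznidazole positive, untreated negative controls; ≥3 experiments.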

Data set [3] concerns Mus musculus. Nature of the data set: Acute toxicity in BALB/c mouse at 20, 30, 50 and 50 mg/kg, ip administered at 0, 2, 4, 6 hrs respectively and measured after 24 hrs post last dose. Also on record: dose 50 mg/kg, route intraperitoneal. The format is organism-based. The note with it: in vivo.
Data set [4] relates to Mus musculus. In words: Acute toxicity in BALB/c mouse at 20, 30, 50 and 50 mg/kg, ip administered at 0, 2, 4, 6 hrs respectively and measured after last dose. Format: organism-based. Also on record: dose 50 mg/kg, route intraperitoneal. As to conditions: in vivo. Summed up: (§1)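 One female BALB/c mouse (18–20 g) per compound. Stock diluted to 5 mg/mL in sterile distilled water, given ip as cumulative doses over 6 h (20, 30, 50, 50 mg/kg at 0, 2, 4, 6 h; total 150 mg/kg). Mice observed 48 h for acute toxicity signs (chill, thirst) or death, then euthanized.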

Data set [5] relates to Mus musculus. Nature of the data set: Acute toxicity in BALB/c mouse assessed as mortality incidence at 20, 30, 50 and 50 mg/kg, ip administered at 0, 2, 4, 6 hrs respectively and measured after 48 hrs post last dose. Format: organism-based. Also on record: dose 50 mg/kg, route intraperitoneal. As to conditions: in vivo. Summed up: as §1
Data set [6] deals with T1, Cruzipain (Trypanosoma cruzi, UniProt P25779). In words: Inhibition of Trypanosoma cruzi cruzaine expressed in Escherichia coli SG13009 using Z-FR-AMC as substrate after 5 mins.
In data set [7] the test system is Trypanosoma cruzi. In words: Ratio of benznidazole IC50 to compound IC50 for amastigote stage of lacZ expressing Trypanosoma cruzi Tulahuen. Format: functional. A digest of the protocol: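 Human fibroblasts (2×10^3/well) were seeded overnight in phenol-red-free RPMI 1640, then infected with β-galactosidase-expressing Tulahuen trypomastigotes (1.0×10^4/well). After 24 h, compounds (DMSO stocks) were added as serial dilutions from 300 to 0.4 μM, each in triplicate. After 72 h, CPRG with 0.1% Nonidet P-40 was added and A570 read. Benznidazole was run alongside as standard. IC50s are means of ≥3 experiments.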

Data set [8] has as its target T1, Cruzipain. Nature of the data set: Competitive inhibition of Trypanosoma cruzi cruzaine expressed in Escherichia coli SG13009 using Z-FR-AMC as substrate by Lineweaver-Burk plot analysis. A digest of the protocol:
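Mechanism study: eight Z-FR-AMC concentrations crossed with four inhibitor concentrations, each in triplicate, with 1.5 nM cruzain in 0.1 M sodium acetate pH 5.5, 5 mM DTT, 0.01% Triton X-100; 5 min initial rates; kinetic parameters obtained with an enzyme kinetics module.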

45 molecules from ChEMBL document CHEMBL3232808, “Synthesis, biological evaluation, and structure-activity relationships of potent noncovalent and nonpeptidic cruzain inhibitors as anti-Trypanosoma cruzi agents” (J Med Chem, 2014) can be followed below.

Each structure is given as a SMILES string. pIC50, pKi: −log10 of the molar value. Where only a bound is given, the exact number is not on record here.

Cruzipain (Trypanosoma cruzi), sequence (P25779 123-467 limits assumed): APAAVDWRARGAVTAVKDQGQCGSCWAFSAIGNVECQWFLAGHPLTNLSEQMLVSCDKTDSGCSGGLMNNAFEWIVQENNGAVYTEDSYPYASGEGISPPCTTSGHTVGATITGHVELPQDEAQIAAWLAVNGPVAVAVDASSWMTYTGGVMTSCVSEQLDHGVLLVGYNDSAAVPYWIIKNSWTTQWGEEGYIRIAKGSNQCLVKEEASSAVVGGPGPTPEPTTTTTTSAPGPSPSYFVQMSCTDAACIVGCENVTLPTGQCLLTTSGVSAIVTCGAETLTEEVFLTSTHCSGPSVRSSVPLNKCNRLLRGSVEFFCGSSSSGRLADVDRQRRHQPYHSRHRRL
T1 sequence (P25779 whole entry): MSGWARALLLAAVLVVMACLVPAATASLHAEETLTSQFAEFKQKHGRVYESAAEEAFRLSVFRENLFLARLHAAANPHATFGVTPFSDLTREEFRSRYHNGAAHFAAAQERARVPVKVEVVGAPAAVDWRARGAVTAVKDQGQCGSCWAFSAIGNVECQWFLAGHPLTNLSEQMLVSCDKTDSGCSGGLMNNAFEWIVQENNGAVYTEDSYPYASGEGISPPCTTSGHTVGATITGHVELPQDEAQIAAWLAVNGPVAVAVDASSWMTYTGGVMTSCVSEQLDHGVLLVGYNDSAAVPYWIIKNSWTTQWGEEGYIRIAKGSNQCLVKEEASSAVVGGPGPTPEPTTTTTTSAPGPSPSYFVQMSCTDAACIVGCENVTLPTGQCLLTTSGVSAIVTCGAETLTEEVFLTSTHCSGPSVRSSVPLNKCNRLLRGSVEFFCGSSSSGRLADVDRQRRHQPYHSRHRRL

As usually defined, the inhibition is the percentage by which the read-out fell short of the control. Low values mean a weak effect, high ones a strong effect. Usually pIC50 stands for −log10 of the IC50, conventionally taken in molar units. The low end stands for a high IC50, the high end for a low IC50. Molecule `Cc1ccccc1OCC(=O)NCCc1nc2ccccc2o1` had an inhibition in data set [1] of 33%. The molecule also had a pIC50 in the data set with Trypanosoma cruzi [2] of 5.54.
`O=C(COc1cccc(Br)c1)NCCc1nc2ccccc2[nH]1`: the Activity entry with Mus musculus [3] is “Non-toxic”; in the data set with Mus musculus [4], “Toxic”; in the data set on Mus musculus [5], “Non-toxic”. This molecule returned an inhibition in data set [1] of 96%. In addition, the pIC50 on Cruzipain [6] was 6.10; in the data set with Trypanosoma cruzi [2], under 4.00.
In turn, `Nc1ccccc1OCC(=O)NCCc1nc2ccccc2[nH]1` had an inhibition in data set [1] of 43%.
In data set [1], `O=C(COc1ccc2ccccc2c1)NCCc1cnc[nH]1` came in with an inhibition of 7%.
For the molecule `O=C(COc1ccccc1[N+](=O)[O-])NCCc1nc2ccccc2[nH]1`, in data set [1], the inhibition turned out to be 93%. Besides, the pIC50 on Cruzipain [6] is 4.88; in the data set on Trypanosoma cruzi [2], 5.10.
With `O=C(COc1ccccc1Cl)NCCc1cnc[nH]1`, the inhibition in data set [1] was 14%.
As for `Cc1ccccc1OCC(=O)NCCc1c[nH]c2ccccc12`, the inhibition in data set [1] stood at 5%.
As for `O=C(CCOc1ccccc1)NCCc1nc2ccccc2[nH]1`, in data set [1], the inhibition worked out at 25%.
The same measure, in the same setting: under `O=C(COc1ccc2ccccc2c1Br)NCCc1c[nH]c2ccccc12` stands 2%.
In data set [1], `CC(=O)n1c(CCNC(=O)COc2ccc(Br)cc2)nc2ccccc21` gave an inhibition of 84%. The pIC50 at Cruzipain [6] is 5.00; with Trypanosoma cruzi [2], 5.28.
`O=C(COc1ccccc1Br)NCCc1nc2ccccc2[nH]1`: the “Ratio IC50” value with Trypanosoma cruzi [7] worked out at 3. In data set [1], this molecule showed an inhibition of 89%. In addition, the results for the pIC50 against Cruzipain [6] and with Trypanosoma cruzi [2] were 6.10 and 5.80, respectively.
In data set [1], `O=C(COc1ccc2ccccc2c1)NCCC(=O)Nc1ccccc1O` came in with an inhibition of 14%.
The molecule `O=C(COc1ccc2ccccc2c1CO)NCCc1nc2ccccc2[nH]1` displayed an inhibition in data set [1] of 80%. The molecule further had a pIC50 on Cruzipain [6] of 4.90.
Take `O=C(COc1ccccc1Cl)NCCc1nc2ccccc2[nH]1`: the inhibition in data set [1] is 92%. Further, the figures for the pIC50 against Cruzipain [6] and with Trypanosoma cruzi [2] were 5.52 and under 4.00, respectively.
Consider `O=C(COc1ccccc1Br)NCCN1CCCCC1`, for which the inhibition in data set [1] amounted to 1%.
Regarding `O=C(CSc1ccccc1)NCCc1nc2ccccc2[nH]1`, the Activity entry in the data set on Mus musculus [3] was “Non-toxic”; with Mus musculus [4], “Toxic”; in the data set with Mus musculus [5], “Non-toxic”. This molecule also returned an inhibition in data set [1] of 66%. In addition, the figures for the pIC50 against Cruzipain [6] and in the data set with Trypanosoma cruzi [2] were 4.42 and under 4.00, respectively.
`O=C(COc1ccc2ccccc2c1O)NCCc1nc2ccccc2[nH]1` registered an inhibition in data set [1] of 51%. On Cruzipain [6], the pIC50 was 5.09.
With `Cc1ccccc1OCC(=O)NCCC(=O)NCc1ccccc1`, the inhibition in data set [1] came out at 8%.
For `O=C(COc1ccccc1F)NCCc1nc2ccccc2[nH]1`, the values for the Activity entry with Mus musculus [3], in the data set with Mus musculus [4] and with Mus musculus [5] were “Non-toxic”, “Toxic” and “Non-toxic”, respectively. The molecule further had an inhibition in data set [1] of 92%. Besides, the values for the pIC50 against Cruzipain [6] and in the data set on Trypanosoma cruzi [2] were 5.28 and under 4.00, respectively.
In data set [1], `Cc1cc(C)c(C#N)c(SCCNC(=O)COc2ccccc2C)n1` gave an inhibition of 13%.
As to `O=C(COc1ccccc1)NCCc1nc2ccccc2[nH]1`, in data set [1], the inhibition stood at 88%.
Consider `Cc1ccccc1OCC(=O)NCCN1CCCCC1`, for which, in data set [1], the inhibition turned out to be 3%.
Consider `N#Cc1ccccc1OCC(=O)NCCc1nc2ccccc2[nH]1`, for which the figures for the Activity result in the data set with Mus musculus [3], in the data set with Mus musculus [4] and with Mus musculus [5] were “Non-toxic”, “Toxic” and “Non-toxic”, respectively. Also, the inhibition in data set [1] worked out at 81%. Besides, the results for the pIC50 against Cruzipain [6] and in the data set on Trypanosoma cruzi [2] were 4.19 and 5.19, respectively.
`O=Cc1c(OCC(=O)NCCc2nc3ccccc3[nH]2)ccc2ccccc12` registered an inhibition in data set [1] of 80%. Further, the pIC50 against Cruzipain [6] is 4.87.
`O=C(CCc1ccccc1Br)NCCN1CCCCC1` displayed an inhibition in data set [1] of 7%.
In turn, `Nc1ccccc1NC(=O)CCNC(=O)COc1ccccc1[N+](=O)[O-]` yielded an inhibition in data set [1] of 4%.
Consider `Cc1ccccc1OCC(=O)NCCc1nc2ccccc2[nH]1`, for which the Activity entry in the data set with Mus musculus [3] is listed as “Non-toxic”; with Mus musculus [4] it was “Toxic”; in the data set on Mus musculus [5], “Non-toxic”. Further, the inhibition in data set [1] was determined as 88%. Further, the pIC50 on Cruzipain [6] is 5.39; in the data set with Trypanosoma cruzi [2], 5.55.
`Cc1ccc2[nH]c(CCNC(=O)COc3ccc4ccccc4c3Br)nc2c1` came in with an inhibition in data set [1] of 97%. The molecule further had a pIC50 against Cruzipain [6] of 6.21.
On to `Cc1ccccc1OCC(=O)NCCC(=O)O`, for which, in data set [1], the inhibition worked out at 8%.
In data set [1], `Cc1ccccc1OCCNCCc1nc2ccccc2[nH]1` had an inhibition of 8%.
Consider `O=C(COc1ccccc1I)NCCc1nc2ccccc2[nH]1`, for which the Activity result is listed as “Non-toxic” in the data set with Mus musculus [3], “Toxic” in the data set with Mus musculus [4] and “Toxic” in the data set with Mus musculus [5]. The molecule also displayed an inhibition in data set [1] of 96%. Also, the pIC50 against Cruzipain [6] is 5.80; in the data set on Trypanosoma cruzi [2], under 4.00.
`O=C(COc1ccc2ccccc2c1)NCCc1nc2ccccc2o1` had an inhibition in data set [1] of 22%.
With `O=C(COc1ccc2ccccc2c1Br)NCCc1nc2cc(Cl)ccc2[nH]1`, the inhibition in data set [1] is 90%. This molecule had a pIC50 against Cruzipain [6] of 6.22.
In turn, `O=C(Cn1ccnc1[N+](=O)[O-])NCc1ccccc1` [BENZNIDAZOLE] gave a pIC50 in the data set on Trypanosoma cruzi [2] of 5.32.
Turning to `O=C(COc1cccc2ccccc12)NCCc1nc2ccccc2[nH]1`, in data set [1], the inhibition turned out to be 84%. Besides, the pIC50 on Cruzipain [6] is 5.28; in the data set on Trypanosoma cruzi [2] it was under 4.00.
`CC(=O)Nc1ccccc1OCC(=O)NCCc1nc2ccccc2[nH]1`: the inhibition in data set [1] was found to be 25%.
As to `COc1ccc2[nH]c(CCNC(=O)COc3ccc4ccccc4c3Br)nc2c1`, in data set [1], the inhibition is 93%. At Cruzipain [6], this molecule gave a pIC50 of 6.27.
Consider `O=C(COc1ccc(Br)cc1)NCCc1nc2ccccc2[nH]1`, for which the Activity entry in the data set with Mus musculus [3] is reported as “Non-toxic”; in the data set on Mus musculus [4] it was “Toxic”; in the data set on Mus musculus [5], “Non-toxic”. The molecule further displayed an inhibition in data set [1] of 96%. Further, the negative logarithm of the IC50 (pIC50) at Cruzipain [6] is 5.57; with Trypanosoma cruzi [2], 5.17.
Turning to `Cc1ccccc1OCC(=O)NCCC(=O)Nc1ccccc1O`, the inhibition in data set [1] came out at 2%.
As for `O=C(COc1ccc2ccccc2c1)NCCc1nc2ccccc2[nH]1`, the inhibition in data set [1] was found to be 90%. Moreover, the pIC50 at Cruzipain [6] is 5.52; with Trypanosoma cruzi [2], 4.34.
The molecule `O=C(CCc1ccccc1Br)NCCc1nc2ccccc2[nH]1` displayed an inhibition in data set [1] of 51%. The pIC50 against Cruzipain [6] was 4.11; with Trypanosoma cruzi [2] it was 4.46.
As for `C=CCCn1c(CCNC(=O)COc2ccccc2Cl)nc2ccccc21`, the inhibition in data set [1] turned out to be 89%. Moreover, the figures for the pIC50 against Cruzipain [6] and in the data set with Trypanosoma cruzi [2] were 4.62 and 4.95, respectively.
In general, pKi refers to −log10 of the Ki, conventionally taken in molar units. A higher pKi goes with a low Ki. In the case of `O=C(COc1ccc2ccccc2c1Br)NCCc1nc2ccccc2[nH]1`, the pKi on Cruzipain [8] is 7.09. For the same molecule, the inhibition in data set [1] worked out at 92%. The figures for the pIC50 on Cruzipain [6] and in the data set with Trypanosoma cruzi [2] were 6.68 and 4.79, respectively.
For `CC(=O)n1c(CCNC(=O)COc2ccccc2[N+](=O)[O-])nc2ccccc21`, the inhibition in data set [1] amounted to 47%.
In data set [1], `Cc1ccccc1OCC(=O)NCCC(=O)Nc1ccccc1` came in with an inhibition of 4%.
